Data reported in ChEMBL document CHEMBL5046259, “Cannabinoids Block Cellular Entry of SARS-CoV-2 and the Emerging Variants” (J Nat Prod, 2022).
In brackets after ≈: the same amount, converted by molar mass.

How the values were obtained:
Type in all cases: functional, organism-based
SARS-CoV-2 [1] = experiment: Antiviral activity against pseudovirus SARS-CoV-2 spike protein infected in HEK293T cells overexpressing ACE2 assessed as inhibition on pseudovirus infection incubated for 45 hrs by fluorescence microscopy; details: Severe acute respiratory syndrome coronavirus 2, HEK-293T
Summary of the method: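 293T-ACE2 cells were seeded at 10 000 per well. Spike-pseudotyped lentivirus carrying a GFP reporter was mixed with 2-fold serial dilutions of compound (in DMSO) or vehicle for 1 h at 37 °C, then added to cells with 5 μg/mL Polybrene. After 44 h, cells were fixed and DAPI-stained. Total GFP area was normalized to DAPI and to vehicle (n = 3). IC50 came from a three-parameter logistic fit.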

SARS-CoV-2 [2] = experiment: Antiviral activity against SARS-CoV-2 variant B.1.1.7 strain infected in African green monkey Vero E6 cells assessed as inhibition of viral entry incubated for 1 hr proir to infection and measured after 48 hrs by Focus forming assay; details: Severe acute respiratory syndrome coronavirus 2, B.1.1.7, Vero C1008
SARS-CoV-2 [3] = experiment: Antiviral activity against SARS-CoV-2 variant B.1.351 strain infected in African green monkey Vero E6 cells assessed as inhibition of viral entry incubated for 1 hr prior to infection and measured after 48 hrs by Focus forming assay; details: Severe acute respiratory syndrome coronavirus 2, B.1.351, Vero C1008

Row | Compound | IC50 (SARS-CoV-2 [1]) | IC50 (SARS-CoV-2 [2]) | IC50 (SARS-CoV-2 [3])
1 | C=C(C)[C@@H]1CCC(C)=C[C@H]1c1c(O)cc(CCCCC)c(C(=O)O)c1O [CANNABIDIOLIC ACID] | 7.7 µg/mL (≈ 21.5 µM) | 11 µg/mL (≈ 30.7 µM) | 19 µg/mL (≈ 53 µM)
2 | CCCCCc1cc(O)c(C/C=C(\C)CCC=C(C)C)c(O)c1C(=O)O [CANNABIGEROLIC ACID] | 8.4 µg/mL (≈ 23.3 µM) | 26 µg/mL (≈ 72.1 µM) | 35 µg/mL (≈ 97.1 µM)
